Experimental data published in PMC7385434 (Science Advances, 2020).
Each block holds one compound with its values, some of them ahead of it.

Experiments:
[1] = Particle size and morphology by TEM and DLS; type: physicochemical
Procedure, shortened: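 Nanoparticles were formed by quick injection of a 4.0 mM DMSO peptide stock into water (0.5:99.5 v/v), giving 20 μM. They were incubated with CD105 (0.25 μg/ml) for 0, 4 and 8 h, with BSA or no protein as controls. TEM: drops sat on copper mesh 15 min, were blotted, stained 15 min with uranyl acetate, water-washed, air-dried and imaged at 200 kV. DLS was run at 0 and 8 h.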

[2] = tested on: HUVECs; test: CCK-8 cytotoxicity assay, HUVECs; type: cell-based, human; settings: CCK-8, 24 hours, 10-80 μM, n = 4
[3] = tested on: MCF-7 cells; test: CCK-8 cytotoxicity assay, MCF-7 cells; type: cell-based, human; settings: CCK-8, 24 hours, 10-80 μM, n = 4
[4] = tested on: MDA-MB-231 xenografted tumor; test: Blood oxygen saturation; type: in vivo, mouse; settings: 4 hours after i.v. injection, 200 μl, 200 μM; n = 30 slices
Procedure, shortened: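 MDA-MB-231 tumor-bearing BALB/c mice were anesthetized with isoflurane in a glass box. Test nanoparticles (200 μl, 200 μM) were given i.v.; peptide-only NPs and PBS (200 μl) served as controls. Multispectral optoacoustic tomography read Hb at 715 nm and HbO2 at 850 nm before and 4 h after injection. 3D maps were built from 30 2D slices at 0.1 mm steps. Data are means ± SD; unpaired two-tailed t test.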

[5] = tested on: MDA-MB-231 tumor; test: In vivo and ex vivo fluorescence imaging of tumor accumulation and retention; set-up: species or system mouse; settings: 200 μM, n = 3
Procedure, shortened: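 MDA-MB-231-bearing BALB/c nude mice received test nanoparticles (200 μl, 200 μM) i.v.; peptide-only NPs and PBS served as controls. Whole-body fluorescence (ex 500 nm, em 520 nm) was imaged at 4, 12, 24, 48 and 72 h. At 72 h, heart, liver, spleen, lung, kidney and tumor were excised for ex vivo fluorescence imaging. Groups had three to four mice.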

[6] = Safety: body weight and H&E of normal tissues during therapy; type: in vivo, mouse
Procedure, shortened: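 MDA-MB-231-bearing mice were randomized into three groups of three to four. They received test nanoparticles i.v. (200 μl, 200 μM; 2.4 mg/kg) every other day, with peptide-only NPs and PBS as controls. Body weight and tumor volume were recorded every other day. Normal tissues were fixed overnight in 4% paraformaldehyde/PBS, paraffin-embedded, sectioned, H&E-stained and examined by light microscopy.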

[7] = Safety for blood circulation: platelet activity, thrombin, platelet numbers; type: in vivo, mouse; settings: tumor-bearing mice, i.v. 200 μl, 200 μM, up to 5 days
Procedure, shortened: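 Tumor-bearing mice received test nanoparticles (200 μl, 200 μM) i.v. Blood was drawn into 3.8% sodium citrate at 0, 1, 4, 24 and 120 h. Platelet-rich plasma was obtained by mixing blood with an equal volume of 2% paraformaldehyde in PBS for 30 min, then centrifuging at 1000 rpm for 10 min. P-selectin was measured by flow cytometry after 30 min with FITC anti-P-selectin mAb. Thrombin was measured by ELISA; platelet counts by flow cytometry.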

[8] = tested on: tumor growth; settings: sunitinib at a dose of 8.75 mg/kg; cited from earlier work
[9] = in vivo fluorescence at 4, 12, 24, 48, 72 hours after i.v. 200 μl

Compound: BP-FFVLK-AHKHVHHVPVRL [pNPs]
- size during incubation with CD105 (TEM) ([1]; 20 μM with CD105 0.25 μg/ml in water, pNPs at start, apNFs at 4 hours): 30.6 ± 7.1 nm
- size by DLS before incubation with CD105 ([1]; 20 μM, 0 hours, multidisperse after CD105 incubation 8 hours): 31.6 nm
- diameter (TEM and DLS) ([1]; 20 μM, H2O:DMSO = 99.5:0.5 v/v, freshly prepared): 23.1 ± 5.8 nm
- stability of nanoparticles in water ([1]; 20 μM, water with 0.5% DMSO, without CD105, 0 and 8 h, CD, FT-IR, TEM): stable
- diameter after incubation with BSA in place of CD105 ([1]; bovine serum albumin replacing CD105, remained particulate): 29.5 ± 5.3 nm
- concentration showing good biocompatibility (cell viability) [2]: below 50 μM
- concentration showing good biocompatibility (cell viability) [3]: below 50 μM
- decrease in sO2 in tumors compared with before injection [4]: 33.8%
- persistence of fluorescence in tumor [5, 9]: 72 h
- time up to which artificial clots continuously accumulated in tumor [5, 9]: 24 h
- acute systemic toxicity by body weight ([6]; i.v. 200 μM, 200 μl every other day, body weight every other day): did not induce acute systematic toxicity
- cell necrosis in other (non-tumor) tissues, H&E ([6]; tissues harvested 15 d after treatment): not observed
- change in plasma thrombin generation ([7]; ELISA): did not induce obvious changes
- change in circulating platelet numbers ([7]; flow cytometry): did not induce obvious changes
- change in platelet activity (P-selectin-positive platelets) ([7]; flow cytometry): did not induce obvious changes

- tumor fluorescence at 72 hours ([5]; in vivo fluorescence after i.v. 200 μl): almost disappeared
Compound: BP-AHKHVHHVPVRL [BA NPs]

Compound: CCN(CC)CCNC(=O)c1c(C)[nH]c(/C=C2\C(=O)Nc3ccc(F)cc32)c1C [sunitinib]
- tumor growth inhibition [8]: 32%
